The campaign covered roughly 330,000 compounds. About 2,400 (0.73%) were called active. Only a selection was taken, and actives are over-represented in it overall. A number with no mark means an inactive call. How the source made its calls: active means inhibition of at least 40% at 20 µM; inactive means the rest.

Apoptotic protease-activating factor 1 (Homo sapiens), sequence (O14727 whole entry, looked up): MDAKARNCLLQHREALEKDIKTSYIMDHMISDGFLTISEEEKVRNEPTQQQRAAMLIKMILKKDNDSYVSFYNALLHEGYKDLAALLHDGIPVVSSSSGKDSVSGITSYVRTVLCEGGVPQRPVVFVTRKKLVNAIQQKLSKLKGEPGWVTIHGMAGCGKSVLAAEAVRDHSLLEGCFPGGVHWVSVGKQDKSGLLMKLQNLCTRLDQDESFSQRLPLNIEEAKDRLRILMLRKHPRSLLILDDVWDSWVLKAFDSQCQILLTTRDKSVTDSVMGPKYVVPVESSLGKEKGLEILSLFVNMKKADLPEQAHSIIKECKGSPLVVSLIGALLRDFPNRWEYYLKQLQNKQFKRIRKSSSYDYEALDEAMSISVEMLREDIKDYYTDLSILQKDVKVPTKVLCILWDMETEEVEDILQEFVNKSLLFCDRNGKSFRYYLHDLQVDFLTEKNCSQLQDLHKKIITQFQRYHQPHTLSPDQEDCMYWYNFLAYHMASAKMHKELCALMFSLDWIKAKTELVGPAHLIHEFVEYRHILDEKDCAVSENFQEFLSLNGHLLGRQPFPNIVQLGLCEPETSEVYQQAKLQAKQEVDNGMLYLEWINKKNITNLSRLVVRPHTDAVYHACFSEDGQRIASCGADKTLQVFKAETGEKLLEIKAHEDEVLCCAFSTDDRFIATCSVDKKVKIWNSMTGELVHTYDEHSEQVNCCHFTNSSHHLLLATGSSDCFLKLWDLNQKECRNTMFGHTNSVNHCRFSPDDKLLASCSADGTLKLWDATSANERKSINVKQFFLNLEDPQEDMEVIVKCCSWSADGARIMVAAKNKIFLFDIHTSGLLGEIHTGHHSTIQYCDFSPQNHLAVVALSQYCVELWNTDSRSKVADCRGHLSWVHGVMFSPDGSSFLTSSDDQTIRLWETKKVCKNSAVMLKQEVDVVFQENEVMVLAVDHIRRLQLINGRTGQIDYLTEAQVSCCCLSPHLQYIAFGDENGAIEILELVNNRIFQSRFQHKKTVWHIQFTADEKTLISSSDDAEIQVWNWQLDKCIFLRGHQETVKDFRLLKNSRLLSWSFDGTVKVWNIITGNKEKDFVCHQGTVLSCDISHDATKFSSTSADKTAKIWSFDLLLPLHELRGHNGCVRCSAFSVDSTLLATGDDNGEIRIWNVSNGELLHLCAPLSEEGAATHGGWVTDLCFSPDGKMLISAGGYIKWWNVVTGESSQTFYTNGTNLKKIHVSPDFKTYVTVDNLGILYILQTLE

The target of the assay is Apoptotic protease-activating factor 1 (Homo sapiens) (UniProt O14727). Kind of assay: inhibitors of human Apaf-1 apoptosome, primary screen, biochemical, DEVD-Rh110 fluorescence, uHTS (AID 489030).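 Further: plate controls were DMSO wells for no effect and DEVD-CHO caspase inhibitor wells for full effect.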 Particulars: reconstituted apoptosome caspase-3 activity, at 20 µM, active compounds read high. The procedure, abridged:
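System: reconstituted apoptosome with Apaf-1, cytochrome c, caspase-9, procaspase-3, dATP; Signal: Rh110 fluorescence intensity; Schedule: 30 min compound preincubation, 50 min activation, room temperature; Reagent: cytochrome c trigger plus (Z-DEVD)2-Rh110 caspase-3 substrate.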
For `C/C(=N\NC(=O)CSc1nc2ccccc2c(=O)n1-c1ccccc1C)c1cccs1`, the inhibition is 19.1%.
Consider `CCCCNC(=O)C(C)N(CCN(C)C)C(=O)CCCN1C(=O)NC(c2ccc(Cl)cc2)C(C(=O)OCc2ccccc2)=C1C` (centres undefined), for which the inhibition is 57.1% (active).
For `C=C(C)CSc1nc(N)c2c3c(sc2n1)CCC3`, the inhibition was -16.8%.
The value for `COc1cccc(-c2sc3ccc(OC)cc3c2-c2ccc(OCCN3CCCCC3)cc2)c1` was 61.8% (active); that for `COCCNC(=O)c1ccc(Cn2c(SCC(=O)NCC3CCCO3)nc3ccc(Br)cc3c2=O)cc1` (centres undefined) was -13.8%; that for `O=C(Cn1nc(CNc2ccc(Cl)cc2)[n+]2c1CCCCC2)c1ccc(Cl)cc1` was 15.2%.
The value for `COc1ccc(-c2cc(C(=O)N/N=C/c3cccnc3)c3ccccc3n2)c(OC)c1` was 4.65%.
For the compound `NC(N)=NCCCc1cn(CC(=O)N2CCNCC2)nn1`, the inhibition is 40.2% (active).
In the case of `CCOc1[nH]n(-c2ccc(Cl)cc2)c(=O)c1C=Nc1ccc(O)cc1`, the inhibition is 66.9% (active).
With `COc1cnc(SCc2ccc(Cl)c(Cl)c2)nc1Cl`, the inhibition is 0.38%.
For `O=C1CN(C(=O)COC(=O)/C=C/c2ccc(F)cc2)c2ccccc2N1`, the inhibition was 5.3%.
As to `CCn1c(CN2C(=O)CSc3ccccc32)n[nH]c1=S`, the inhibition was -18.9%.
For `Oc1ccc(/C=N/N(Cc2ccccc2)c2ccccc2)cc1`, the inhibition is 8.85%.
In the case of `CSc1ccc(CCNC(=O)C2CCN(c3nnc(-n4cccc4)s3)CC2)cc1`, the inhibition was 0.72%.
`CC(C)CNC(=O)/C=C/C(=O)O`: the inhibition is -2.85%.
The result for `CCCC(NS(=O)(=O)c1ccc(OC)cc1)C(=O)O` (centres undefined) reads -6.54%.
The value for `CCOC(=O)Cn1nnnc1C` was -24.4%; that for `Cc1cc2oc(=O)cc(CN3CCN(Cc4ccccc4)CC3)c2cc1C` was 17.9%.
As for `CC(C)(C)C(=O)N1CCC[C@@]1(CO)C(=O)O`, the inhibition is 6.37%.
As to `CCOc1ccc(N(CC(=O)NCCc2ccc(OC)cc2)S(C)(=O)=O)cc1`, the inhibition is 5.5%.
`CC(C)CC[n+]1ccn(C2=C([O-])c3ccccc3C(=O)/C2=N\S(=O)(=O)c2ccccc2)c1`: the inhibition was 55.3% (active).
With `Cc1occc1C(=O)N/N=C/c1ccc(-c2cccc([N+](=O)[O-])c2)o1`, the inhibition is 10.6%.
The result for `C/C(=N\NC(=O)c1ccccc1F)c1ccccn1` reads -4.33%; that for `COc1cc(C(=O)NC2CCN(Cc3ccccc3)CC2)cc(Cl)c1OC(C)C`, 4.18%; that for `CC(C)(C)CN1C(=O)C(=O)NC[C@H]1Cc1cccc2ccccc12`, -2.41%.
The value for `OC(CNCC1CCCO1)Cn1c2ccc(Br)cc2c2cc(Br)ccc21` (centres undefined) was 43.4% (active).
As to `Clc1ccccc1CSc1nnc(-c2ccco2)c(-c2ccco2)n1`, the inhibition is 49.9% (active).
Take `COc1ccc(/C=C2/C(=O)OCc3cc(OC)c(OC)cc32)c(OC)c1`: the inhibition is 6.28%.
As to `COc1cc(C2C(C(=O)c3cccs3)=C(O)C(=O)N2CCN2CCOCC2)ccc1OCCC(C)C` (centres undefined), the inhibition was 6.88%.
Turning to `CC1=C(C(=O)OCc2ccccc2)C(c2ccc(C(F)(F)F)cc2)NC(=O)N1CCCCCC(=O)O` (centres undefined), the inhibition was 19.6%.
For `COc1ccc(NC(=O)CN(Cc2ccccc2)S(C)(=O)=O)cc1OC`, the inhibition was 40.8% (active).
The value for `Cc1cc(N=Nc2ccc3ccccc3c2)ccc1O` was 4.6%; that for `Cc1nc2ccccc2nc(C)c1=NOCc1ccc(Cl)cc1Cl` was 8.52%.
The value for `CCOC(=O)C1CCCN(C(=O)c2cccc(S(=O)(=O)N3CCOCC3)c2)C1` (centres undefined) was -8.74%.
As for `Cc1cc(C)c(NC(=O)C[N+](C)(C)CC(O)COc2cccc3ccccc23)c(C)c1` (centres undefined), the inhibition is 12.4%.
Consider `O=C(NCCCn1ccnc1)c1cc2c(s1)CCCC2`, for which the inhibition was 11.9%.
On to `CC1(C)CC(=O)C=C(c2ccc3ncccc3c2)C1`, for which the inhibition is -1.2%.
The result for `C#CCOCCOCCOCCNc1nc(N2CCN(C(=O)[C@H](CCCCN)n3cc(CCC(=O)O)nn3)CC2)nc(N2CCN(C(=O)[C@H](CCCCN)n3cc(CC(C)O)nn3)CC2)n1` (some centres undefined) reads -2.94%; that for `Cn1c(SCC(=O)C(C)(C)C)nnc1-c1ccccn1`, -10.6%.
Take `C=CCNC(=O)c1ccccc1SCc1c(C)noc1C`: the inhibition is -5.84%.
Regarding `CC(C)[C@@H](NC(=O)OC(C)(C)C)C(=O)NCC1CCC(C(=O)N[C@@H](Cc2ccccc2)C(=O)O)CC1` (some centres undefined), the inhibition is 2.34%.
In the case of `CN(CC(=O)Nc1ccc(F)cc1)C(=O)c1ccc(-c2ccc(Cl)cc2)o1`, the inhibition was 22%.
Turning to `CC1CCN(C(=O)COC(=O)c2cc(S(=O)(=O)N3CCOCC3)ccc2Cl)CC1`, the inhibition was 3.82%.
Regarding `CCCCC(=O)Nc1ccc(C(=O)Nc2cc(C(F)(F)F)ccc2Cl)cc1`, the inhibition is 37.6%.
On to `CCc1ccc(CNC(=O)C2CCN(c3nnc(C)c4c(C)n(-c5ccc(C)cc5)nc34)CC2)cc1`, for which the inhibition was 42.3% (active).
On to `COc1nc(NC2CCCCC2)nc(N2CCCCCC2)n1`, for which the inhibition was 15.5%.
The value for `CC1CC(=S)Nc2ccccc2N1Cc1ccccc1` (centres undefined) was 41.4% (active); that for `O=C(NC1CCCCC1)c1ccc(-c2ccc(Cl)cc2)o1` was 15%.
`CCCS(=O)(=O)C(=C1Nc2ccccc2N1)S(=O)(=O)CCC`: the inhibition was 8.61%.
Take `Cc1cc(OCc2cc(C(=O)NCc3cc(C(C)C)no3)no2)cc(C)c1Cl`: the inhibition was 17.4%.
With `CN1CCN(c2ccccc2NC(=O)COc2ccc(C3CCCCC3)cc2)CC1`, the inhibition was 43.6% (active).
As to `C=CC(=O)OCCOCCOCCOCCOC(=O)C=C`, the inhibition is -5.63%.
The value for `CCN(CC)CCOc1ccc2c(c1)C(=NNC(=O)c1ccccn1)c1cc(OCCN(CC)CC)ccc1-2` was 52.5% (active).
`CC(C)Oc1ccc(Cc2n[nH]c(=S)n2Cc2ccccc2)cc1Cl`: the inhibition was -15.3%.
On to `COc1ccc(NS(=O)(=O)c2ccc3oc(SCC(N)=O)nc3c2)cc1`, for which the inhibition was 4.33%.
On to `O=C(COC(=O)c1ccc(O)cc1O)NNC(=O)c1cccs1`, for which the inhibition was -6.93%.
As for `O=C(OCc1ccccc1F)c1ccc2c(c1)OCCO2`, the inhibition is 9.05%.
As to `COc1cc(NC(=O)CCS(=O)(=O)c2ccc3c(c2)oc(=O)n3C)cc(OC)c1`, the inhibition was -0.825%.
As for `O=C(CCC(=O)c1ccccc1)NCc1cccc(C(F)(F)F)c1`, the inhibition was 6.79%.
Regarding `CC(=O)N(C1=C(Cl)C(=O)c2ccccc2C1=O)c1ccc(C(=O)O)cc1`, the inhibition was 89% (active).
For `CN(C)CCCN(C(=O)c1ccc(S(=O)(=O)N2CCCc3ccccc32)cc1)c1nc2ccc(F)cc2s1`, the inhibition is 23.6%.
The value for `CCCOC(=O)c1c(NC(=O)c2cnn3c2NC(c2ccccc2)CC3C(F)(F)F)sc2c1CCCC2` (centres undefined) was -7.9%.
With `CCOC(=O)CCC(=O)OCC(=O)NC(C)C1CC2CCC1C2` (centres undefined), the inhibition was 3.06%.
As for `Cc1cnc(NC(=O)c2ccccn2)s1`, the inhibition was -31.2%.
The value for `CCCC[C@@H]1CN=C(N)N1CCc1cc(C(F)(F)F)cc(C(F)(F)F)c1` was 52.3% (active); that for `Cc1ccc(C(=O)N/N=C/c2cccc3ccccc23)cn1` was -7.7%.
The value for `O=C(c1ccccc1)c1cccn1CC(=O)N1CCN(c2ccc(F)cc2)CC1` was 5.66%.
The value for `CCC(=O)Nc1ccc2nn(-c3ccc(F)cc3)nc2c1` was 17.5%; that for `Cc1cccc(OCCNC(=O)CSc2ccc(C(F)(F)F)cc2[N+](=O)[O-])c1` was 15.2%.
Take `COc1ccc2sc(N(CCCN(C)C)C(=O)c3ccc(S(=O)(=O)N(C)C4CCCCC4)cc3)nc2c1`: the inhibition is 24%.
Take `c1ccc(C[C@H]2CNCCN2CCC23CC4CC(CC(C4)C2)C3)cc1`: the inhibition is 47.5% (active).
As to `CCOC(=O)c1ccc(NC(=O)Cn2cnc3cc(C)c(C)cc32)cc1`, the inhibition is -0.083%.
With `Cc1c(C)n(Cc2ccc(Cl)cc2)c2ccc(C(=O)NCCCN3CCOCC3)cc12`, the inhibition is 25.9%.
The result for `Cc1cc2oc3ccc(NCCC4CCCN4C)cc3c(=O)c2cc1C` (centres undefined) reads 46.9% (active); that for `CCC(C)[C@@H](C(=O)N1CCNCC1)n1cc(CCCCN)nn1` (some centres undefined), -4.43%.
Take `COc1ccc(C2C(C#N)=C(N)Oc3cc(N)ccc32)cc1OC` (centres undefined): the inhibition is -6.32%.
In the case of `S=C(NCc1ccco1)NCc1ccccc1Cl`, the inhibition was 10.3%.
In the case of `CCOc1ccc(C(=O)CCN2CCOCC2)cc1`, the inhibition is 2.64%.
For the compound `O=C(CCNS(=O)(=O)c1ccccc1)NCCSc1ccc(Br)cc1`, the inhibition was 58.6% (active).
As to `O=C(Nc1cccnc1Cl)c1cc(-c2cccc(Cl)c2)on1`, the inhibition was 3.02%.
As to `CCOC(=O)C1Sc2[nH]c(=O)sc2C(c2ccc(Cl)cc2)C1C(=O)OCC` (centres undefined), the inhibition was 2.05%.
For the compound `CCOC(=O)Nc1ccc2c(c1)N(C(=O)CN1CCN3CCCC3C1)c1ccccc1CC2` (centres undefined), the inhibition is -1.68%.
Consider `CCN(CC)CCCSc1nc2ccccc2s1`, for which the inhibition was -0.516%.
With `CC1COc2ccccc2N1S(=O)(=O)c1ccccc1` (centres undefined), the inhibition was 11.7%.

As a reminder, the inhibition is the drop in the measured response relative to a control, in per cent.

These data come from PubChem BioAssay AID489030 (Sanford-Burnham Center for Chemical Genomics, 2010).
